According to ChEMBL document CHEMBL2057101, “Fluorocyclines. 2. Optimization of the C-9 side-chain for antibacterial activity and oral efficacy” (J Med Chem, 2012):
≈ marks a conversion by molar mass, not a printed value.

Key:
[1] = tested on: Staphylococcus aureus; experiment: Antibacterial activity against tetracycline-susceptible Staphylococcus aureus ATCC 13709 Smith isolate SA100; assay type: functional
In short: (§1)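 Broth microdilution MIC following CLSI methods in cation-adjusted Mueller Hinton broth, prepared fresh and held at 4 °C before testing. Defibrinated horse blood added to the medium where appropriate. Runs accepted when quality control ranges for comparator antibiotics and ATCC QC strains were met.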

[2] = tested on: Staphylococcus aureus; experiment: Antibacterial activity against tetracycline-resistant Staphylococcus aureus isolate SA161 expressing TetM gene; assay type: functional; in short: as §1
[3] = tested on: Staphylococcus aureus; experiment: Antibacterial activity against tetracycline-resistant Staphylococcus aureus isolate SA158 expressing TetK gene; assay type: functional
[4] = tested on: Streptococcus pneumoniae; experiment: Antibacterial activity against Streptococcus pneumoniae ATCC 49619 isolate 106; assay type: functional
In short: (§2)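 MIC by broth microdilution in liquid medium per CLSI, in cation-adjusted Mueller Hinton broth made fresh and held at 4 °C before testing. Horse blood (defibrinated) added to the medium where appropriate. Runs were accepted only when the comparator antibiotics and ATCC QC strains fell within their recommended ranges.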

[5] = tested on: Streptococcus pneumoniae; experiment: Antibacterial activity against tetracycline-resistant Streptococcus pneumoniae isolate 160 expressing tetM gene; assay type: functional
[6] = tested on: Escherichia coli; experiment: Antibacterial activity against Escherichia coli ATCC 25922 isolate 107; assay type: functional; in short: as §2
[7] = tested on: Escherichia coli; experiment: Antibacterial activity against Escherichia coli isolate EC155 expressing tetA gene; assay type: functional; in short: as §2
[8] = tested on: Staphylococcus aureus; experiment: Antibacterial activity against Staphylococcus aureus ATCC 13709 infected in CD-1 mouse assessed as increase in survival at 3 mg/kg, iv administered as single dose 1 hr post infection measured after 48 hrs post infection; assay type: functional
In short: (§3)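 Mouse septicemia screen: S. aureus grown to log phase, diluted in 5% mucin to give 90% mortality within 48 h, inoculum 1.98 × 10⁶ CFU/mouse, 0.5 mL intraperitoneal into female CD-1 mice (18−20 g). Six mice per group. Single 30 mg/kg oral gavage or 3 mg/kg IV dose 1 h post infection. Infection controls received sterile water vehicle. Survival recorded at 48 h.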

[9] = tested on: Staphylococcus aureus; experiment: Antibacterial activity against Staphylococcus aureus ATCC 13709 infected in CD-1 mouse assessed as increase in survival at 30 mg/kg, po administered as single dose 1 hr post infection measured after 48 hrs post infection; assay type: functional; in short: as §3
[10] = tested on: Klebsiella pneumoniae; experiment: Antibacterial activity against Klebsiella pneumoniae ATCC 13883; assay type: functional; in short: as §2
[11] = tested on: Staphylococcus aureus; experiment: Antibacterial activity against Staphylococcus aureus ATCC 13709 infected in po dosed CD-1 mouse assessed as increase in survival administered as single dose 1 hr post infection measured after 48 hrs post infection; assay type: functional; conditions: ATCC 13709, po, read-out: PD50
[12] = Oral bioavailability in rat; assay type: ADME, organism-based; conditions: in vivo
[13] = tested on: Staphylococcus aureus; experiment: Antibacterial activity against methicillin-resistant Staphylococcus aureus VL-137; assay type: functional; in short: as §1
[14] = tested on: Streptococcus pneumoniae; experiment: Antibacterial activity against Streptococcus pneumoniae SPN160; assay type: functional; in short: as §1
[15] = tested on: Haemophilus influenzae; experiment: Antibacterial activity against Haemophilus influenzae 551; assay type: functional; in short: as §2
[16] = tested on: Streptococcus pyogenes; experiment: Antibacterial activity against Streptococcus pyogenes; assay type: functional; in short: as §2
[17] = tested on: Moraxella catarrhalis; experiment: Antibacterial activity against Moraxella catarrhalis; assay type: functional; in short: as §2
[18] = tested on: Acinetobacter baumannii; experiment: Antibacterial activity against Acinetobacter baumannii; assay type: functional; in short: as §2

| Compound | MIC [1] [µg/mL] | MIC [2] [µg/mL] | MIC [3] [µg/mL] | MIC [4] [µg/mL] | MIC [5] [µg/mL] | MIC [6] [µg/mL] | MIC [7] [µg/mL] | survival at 3 mg/kg [8] [%] | survival at 30 mg/kg [9] [%] | MIC [10] [µg/mL] | ED50 [11] [mg/kg] | other results |
| --- | --- | --- | --- | --- | --- | --- | --- | --- | --- | --- | --- | --- |
| CCN1CCC[C@H]1C(=O)Nc1cc(F)c2c(c1O)C(=O)C1=C(O)[C@]3(O)C(=O)C(C(N)=O)=C(O)[C@@H](N(C)C)[C@@H]3C[C@@H]1C2 | 0.031 (≈ 0.0541 µM) | 0.13 (≈ 0.227 µM) | 0.031 (≈ 0.0541 µM) | ≤ 0.016 | ≤ 0.016 | 0.13 (≈ 0.227 µM) | 4 (≈ 6.99 µM) | 67 | 40 | – | – | – |
| CN(C)[C@@H]1C(O)=C(C(N)=O)C(=O)[C@@]2(O)C(O)=C3C(=O)c4c(O)c(NC(=O)[C@@H]5C[C@H](F)CN5C)cc(F)c4C[C@H]3C[C@@H]12 | 0.13 (≈ 0.225 µM) | 0.5 (≈ 0.867 µM) | 0.063 (≈ 0.109 µM) | 0.016 (≈ 0.0278 µM) | 0.016 (≈ 0.0278 µM) | 2 (≈ 3.47 µM) | > 32 | 83 | 33 | 16 (≈ 27.8 µM) | – | – |
| CN(C)[C@@H]1C(O)=C(C(N)=O)C(=O)[C@@]2(O)C(O)=C3C(=O)c4c(O)c(NC(=O)c5ccccn5)cc(F)c4C[C@H]3C[C@@H]12 | 0.13 (≈ 0.235 µM) | 0.13 (≈ 0.235 µM) | 0.13 (≈ 0.235 µM) | 4 (≈ 7.24 µM) | 8 (≈ 14.5 µM) | > 32 | > 32 | 0 | 0 | > 32 | > 30 | – |
| CN(C)[C@@H]1C(O)=C(C(N)=O)C(=O)[C@@]2(O)C(O)=C3C(=O)c4c(O)c(NC(=O)c5nccs5)cc(F)c4C[C@H]3C[C@@H]12 | 0.063 (≈ 0.113 µM) | 0.13 (≈ 0.233 µM) | 0.063 (≈ 0.113 µM) | 2 (≈ 3.58 µM) | 4 (≈ 7.16 µM) | > 32 | > 32 | 17 | 0 | > 32 | – | – |
| CN(C)[C@@H]1C(O)=C(C(N)=O)C(=O)[C@@]2(O)C(O)=C3C(=O)c4c(O)c(NC(=O)[C@@H]5CCN5C)cc(F)c4C[C@H]3C[C@@H]12 | 0.016 (≈ 0.0294 µM) | 0.016 (≈ 0.0294 µM) | 0.016 (≈ 0.0294 µM) | 0.016 (≈ 0.0294 µM) | 0.016 (≈ 0.0294 µM) | 0.016 (≈ 0.0294 µM) | 1 (≈ 1.84 µM) | 100 | 83 | 0.063 (≈ 0.116 µM) | 14.3 | bioavailability [12]: 4.6%; MIC50 [13]: 0.031 µg/mL (≈ 0.0569 µM); MIC90 [13]: 1 µg/mL (≈ 1.84 µM); MIC [14]: 0.016 µg/mL (≈ 0.0294 µM); MIC50 [14]: 0.016 µg/mL (≈ 0.0294 µM); MIC90 [14]: 0.016 µg/mL (≈ 0.0294 µM); MIC50 [15]: 0.063 µg/mL (≈ 0.116 µM); MIC90 [15]: 0.25 µg/mL (≈ 0.459 µM); MIC [16]: 0.016 µg/mL (≈ 0.0294 µM); MIC50 [16]: 0.016 µg/mL (≈ 0.0294 µM); MIC90 [16]: 0.016 µg/mL (≈ 0.0294 µM); MIC [17]: 0.016 µg/mL (≈ 0.0294 µM); MIC50 [17]: 0.016 µg/mL (≈ 0.0294 µM); MIC90 [17]: 0.016 µg/mL (≈ 0.0294 µM); MIC50 [18]: 0.13 µg/mL (≈ 0.239 µM); MIC90 [18]: 1 µg/mL (≈ 1.84 µM) |
| CN(C)[C@@H]1C(O)=C(C(N)=O)C(=O)[C@@]2(O)C(O)=C3C(=O)c4c(O)c(NS(C)(=O)=O)cc(F)c4C[C@H]3C[C@@H]12 | 0.13 (≈ 0.247 µM) | 0.25 (≈ 0.476 µM) | 4 (≈ 7.61 µM) | 0.016 (≈ 0.0304 µM) | 0.016 (≈ 0.0304 µM) | 0.25 (≈ 0.476 µM) | > 32 | 100 | 50 | 2 (≈ 3.81 µM) | > 30 | – |
| CNC(=O)Nc1cc(F)c2c(c1O)C(=O)C1=C(O)[C@]3(O)C(=O)C(C(N)=O)=C(O)[C@@H](N(C)C)[C@@H]3C[C@@H]1C2 | 0.25 (≈ 0.496 µM) | 2 (≈ 3.96 µM) | 16 (≈ 31.7 µM) | 0.031 (≈ 0.0615 µM) | 0.5 (≈ 0.991 µM) | 1 (≈ 1.98 µM) | > 32 | 83 | 33 | 4 (≈ 7.93 µM) | > 30 | – |
| CCCNc1cc(F)c2c(c1O)C(=O)C1=C(O)[C@]3(O)C(=O)C(C(N)=O)=C(O)[C@@H](N(C)C)[C@@H]3C[C@@H]1C2 | 0.5 (≈ 1.02 µM) | 0.5 (≈ 1.02 µM) | 0.5 (≈ 1.02 µM) | 1 (≈ 2.04 µM) | 4 (≈ 8.17 µM) | 32 (≈ 65.4 µM) | > 32 | – | – | > 32 | – | – |
